Source: ChEMBL document CHEMBL4715759, “Synthesis, biological evaluation and molecular modeling study of thiadiazolo[3,2-a][1,3]diazepine analogues of HIE-124 as a new class of short acting hypnotics” (Eur J Med Chem, 2016)
The source made the active and inactive calls. The calls are words filed in the database; no cut-off is given here.

What was measured:
Mus musculus [1] = test: Hypnotic activity in mouse assessed as duration of sleep time at 0.8 mmol/Kg, ip by righting reflex; assay type: functional
Procedure, shortened: (§1)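 Mice were first checked for an intact righting reflex. Single i.p. doses of 0.2–2 mmol/kg were given in DMSO (up to 1 ml/kg), or as a 0.25% aqueous carboxymethylcellulose suspension (up to 10 ml/kg) for larger doses, with vehicle controls. Each mouse was placed under a 30-cm glass funnel and monitored visually and by video. Onset of sleep was timed. Duration ended at regain of the righting reflex 3 times within 1 min. Minimal effective dose recorded; n=6.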

Mus musculus [2] = test: Hypnotic activity in mouse assessed as onset of sleep time at 0.8 mmol/Kg, ip by righting reflex; assay type: functional; procedure, shortened: as §1
[3] = Therapeutic Index, ratio of LD50 of Toxicity in iv dosed mouse to minimum effective hypnotic dose in mouse; assay type: organism-based; conditions: in vivo, read-out: TI
Mus musculus [4] = test: Hypnotic activity in mouse assessed as onset of sleep time at 1 mmol/Kg, ip by righting reflex; assay type: functional; procedure, shortened: as §1
Mus musculus [5] = test: Hypnotic activity in mouse assessed as duration of sleep time at 1 mmol/Kg, ip by righting reflex; assay type: functional; procedure, shortened: as §1
Mus musculus [6] = test: Hypnotic activity in mouse assessed as duration of sleep time at 0.03 mmol/Kg, ip in presence of 0.06 mmole/kg thiopenetal by righting reflex; assay type: functional
Procedure, shortened: (§2)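 Mice received a test compound (0.03–0.06 mmol/kg) together with thiopental sodium (0.06 mmol/kg), both i.p. Vehicle was DMSO (up to 1 ml/kg), or 0.25% aqueous sodium carboxymethylcellulose suspension for larger doses (up to 10 ml/kg). Each mouse was kept under a 30-cm glass funnel and watched visually and on video. Sleep onset was timed. Duration ended when the righting reflex was regained 3 times within one minute. n=6.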

Mus musculus [7] = test: Hypnotic activity in mouse assessed as duration of sleep time at 0.4 mmol/Kg, ip by righting reflex; assay type: functional; procedure, shortened: as §1
Mus musculus [8] = test: Hypnotic activity in mouse assessed as onset of sleep time at 0.03 mmol/Kg, ip in presence of 0.06 mmole/kg thiopenetal by righting reflex; assay type: functional; procedure, shortened: as §2
Mus musculus [9] = test: Hypnotic activity in mouse assessed as onset of sleep time at 0.4 mmol/Kg, ip by righting reflex; assay type: functional; procedure, shortened: as §1
Mus musculus [10] = test: Hypnotic activity in mouse assessed as duration of sleep time at 0.06 mmol/Kg, ip in presence of 0.06 mmole/kg thiopenetal by righting reflex; assay type: functional; procedure, shortened: as §2
Mus musculus [11] = test: Hypnotic activity in mouse assessed as duration of sleep time at 0.05 mmol/Kg, ip in presence of 0.06 mmole/kg thiopenetal by righting reflex; assay type: functional; procedure, shortened: as §2
Mus musculus [12] = test: Hypnotic activity in mouse assessed as onset of sleep time at 0.06 mmol/Kg, ip in presence of 0.06 mmole/kg thiopenetal by righting reflex; assay type: functional; procedure, shortened: as §2
Mus musculus [13] = test: Hypnotic activity in mouse assessed as onset of sleep time at 0.05 mmol/Kg, ip in presence of 0.06 mmole/kg thiopenetal by righting reflex; assay type: functional; procedure, shortened: as §2
Mus musculus [14] = test: Hypnotic activity in mouse assessed as onset of sleep time at 0.2 mmol/Kg, ip by righting reflex; assay type: functional
Procedure, shortened: (§3)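 Mice screened for intact righting reflex, then dosed i.p. (0.2–2 mmol/kg range; DMSO up to 1 ml/kg, or larger doses suspended in 0.25% aqueous Na-CMC up to 10 ml/kg). Each mouse was held under a 30-cm glass funnel and monitored visually and by video. Onset was recorded at loss of righting reflex. Sleep ended when the reflex was regained 3 times within one minute. n=6.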

Mus musculus [15] = test: Hypnotic activity in mouse assessed as duration of sleep time at 0.2 mmol/Kg, ip by righting reflex; assay type: functional; procedure, shortened: as §3
Mus musculus [16] = test: Hypnotic activity in mouse assessed as duration of sleep time at 1.6 mmol/Kg, ip by righting reflex; assay type: functional, organism-based; procedure, shortened: as §1
Mus musculus [17] = test: Hypnotic activity in mouse assessed as onset of sleep time at 1.6 mmol/Kg, ip by righting reflex; assay type: functional; procedure, shortened: as §1

## O=C1CCCN2N=C(C(F)(F)F)SC2=N1
Mus musculus [1]
  Time: 14 min
Mus musculus [2]
  Time: 14 min
[3]
  selectivity ratio: 3.32

## CC1=NN2CCCC(=O)N=C2S1
Mus musculus [4]
  Time: 25 min
[3]
  selectivity ratio: 3.55
Mus musculus [5]
  Time: 6 min

## O=C1CCCN2N=C(c3ccc(Br)cc3)SC2=N1
Mus musculus [6]
  Time: 75 min
Mus musculus [7]
  Activity: inactive
Mus musculus [8]
  Time: 3.1 min
[3]
  selectivity ratio: 1.5
Mus musculus [9]
  Time: 43.4 min

## O=C1CCCN2N=C(c3ccccc3)SC2=N1
Mus musculus [10]
  Time: 62.5 min
Mus musculus [7]
  Time: 94.8 min
Mus musculus [11]
  Time: 5 min
[3]
  selectivity ratio: 6.62
Mus musculus [9]
  Time: 6.4 min
Mus musculus [12]
  Time: 7.5 min
Mus musculus [13]
  Time: 15 min

## CCCC(C)C1(CC)C(=O)[N-]C(=S)NC1=O.[Na+] (centres undefined) [THIOPENTAL SODIUM]
Mus musculus [14]
  Time: 2 min
Mus musculus [15]
  Time: 45 min
[3]
  selectivity ratio: 6.1

## Cc1ccc(C2=NN3CCCC(=O)N=C3S2)cc1
Mus musculus [16]
  Activity: inactive
[3]
  selectivity ratio: 1.25
Mus musculus [17]
  Time: 20 min
